Common to all, as to type: cell-based
One assay concerns HCT-116 (colon cancer). Kind of assay: MTT cell viability assay, HCT-116. The conditions noted are these: Homo sapiens; for IC50: HCT-116, 48 h, read-out: IC50 values, HCT-116; for cytotoxicity at 100 µM: HCT-116, read-out: Cytotoxicity %, HCT-116. The procedure, abridged: (§1)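 MTT viability assay on human cell lines: MCF-7, HCT-116, PC3 and normal BJ-1. Test compounds were first screened at 100 μM. IC50 values came from a concentration series of 100 μM down to 12.5 μM.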
For orientation: Tetrazolium dyes change colour on reduction, which living cells bring about.

Another assay has as its system MCF-7 (breast cancer). Nature of the assay: MTT cell viability assay, MCF-7. The conditions noted are these: Homo sapiens; for IC50: MCF7, 48 h, read-out: IC50 values, MCF-7; for cytotoxicity at 100 µM: MCF7, read-out: Cytotoxicity %, MCF-7. Summed up: as §1
A further assay deals with PC3 (prostate cancer). Nature of the assay: MTT cell viability assay, PC3. The settings on record: Homo sapiens; for IC50: 48 h, read-out: IC50 values, PC3; for cytotoxicity at 100 µM: read-out: Cytotoxicity %, PC3. The procedure, abridged:
as §1

Ten compounds from article PMC11843914 (RSC Advances, 2025) can be followed below.

The structures appear in SMILES notation. A value given as a limit tells only on which side of the number the result lay.

What is called IC50 is the concentration at which inhibition is half-maximal. Take `O=c1[nH]cc(F)c(=O)[nH]1` [5-FU, 5-fluorouracil, reference compound]: the results for the IC50 in the assay on HCT-116 (colon cancer), in the assay on MCF-7 (breast cancer) and in the assay with PC3 (prostate cancer) were 29.2 ± 1.7 µM, 78.4 ± 4.2 µM and above 200 µM, respectively.

Regarding `O=C(NN=Cc1ccc(O)cc1)c1nc2ccccc2s1` [6a, N′-(4-Hydroxybenzylidene)benzo[d]thiazole-2-carbohydrazide], the IC50 in the assay with HCT-116 (colon cancer) came to 102 ± 2.1 µM.

Consider `COc1ccc(C=NNC(=O)c2nc3ccccc3s2)cc1O` [6c, N'-(3-Hydroxy-4-methoxybenzylidene)benzo[d]thiazole-2-carbohydrazide], for which, in the assay on MCF-7 (breast cancer), the IC50 came out at 80.9 ± 3.7 µM and the cytotoxicity at 100 µM was 58.1%.

Turning to `CS(=O)(=O)Oc1ccc(C=NNC(=O)c2nc3ccccc3s2)cc1` [6d, 4-((2-(Benzo[d]thiazole-2-carbonyl)hydrazono)methyl)phenyl methanesulfonate], the cytotoxicity at 100 µM in the assay on HCT-116 (colon cancer) was 66.7%; in the assay on MCF-7 (breast cancer), 62.5%; in the assay with PC3 (prostate cancer), 66.5%.

`COc1cc(C=NNC(=O)c2nc3ccccc3s2)ccc1OS(C)(=O)=O` [6e, 4-((2-(Benzo[d]thiazole-2-carbonyl)hydrazono)methyl)-2-methoxyphenyl methanesulfonate]: the IC50 was 81.4 ± 1.9 µM in the assay on HCT-116 (colon cancer) and 90.6 ± 2.7 µM in the assay with PC3 (prostate cancer). The results for the cytotoxicity at 100 µM with HCT-116 (colon cancer) and with PC3 (prostate cancer) were 61.1% and 60.8%, respectively.

Take `COc1ccc(C=NNC(=O)c2nc3ccccc3s2)cc1OS(C)(=O)=O` [6f, 5-((2-(Benzo[d]thiazole-2-carbonyl)hydrazono)methyl)-2-methoxyphenyl methanesulfonate]: the cytotoxicity at 100 µM with HCT-116 (colon cancer) is 62.8%.

Regarding `CCS(=O)(=O)Oc1ccc(C=NNC(=O)c2nc3ccccc3s2)cc1` [6g, 4-((2-(Benzo[d]thiazole-2-carbonyl)hydrazono)methyl)phenyl ethanesulfonate], the cytotoxicity at 100 µM with HCT-116 (colon cancer) was 68.6%; with MCF-7 (breast cancer) it was 62.3%; with PC3 (prostate cancer), 74.8%.

As to `CCS(=O)(=O)Oc1ccc(C=NNC(=O)c2nc3ccccc3s2)cc1OC` [6h, 4-((2-(Benzo[d]thiazole-2-carbonyl)hydrazono)methyl)-2-methoxyphenyl ethanesulfonate], the cytotoxicity at 100 µM amounted to 55.2% in the assay on HCT-116 (colon cancer) and 63.4% in the assay with PC3 (prostate cancer).

In the case of `CCCS(=O)(=O)Oc1ccc(C=NNC(=O)c2nc3ccccc3s2)cc1` [6j, 4-((2-(Benzo[d]thiazole-2-carbonyl)hydrazono)methyl)phenyl propane-1-sulfonate], the cytotoxicity at 100 µM stood at 68.5% in the assay on HCT-116 (colon cancer) and 62.3% in the assay with PC3 (prostate cancer).

Turning to `CCCS(=O)(=O)Oc1ccc(C=NNC(=O)c2nc3ccccc3s2)cc1OC` [6k, 4-((2-(Benzo[d]thiazole-2-carbonyl)hydrazono)methyl)-2-methoxyphenyl propane-1-sulfonate], the cytotoxicity at 100 µM in the assay with HCT-116 (colon cancer) turned out to be 77.2%; in the assay on MCF-7 (breast cancer), 59.6%; with PC3 (prostate cancer), 64.6%.
